MIC data for two compounds are collected here from ChEMBL document CHEMBL4138284, “Biomimetic Stereoselective Sulfa-Michael Addition Leads to Platensimycin and Platencin Sulfur Analogues against Methicillin-Resistant Staphylococcus aureus” (J Nat Prod, 2018).

Structures are written as SMILES. Values after ≈ are worked out from the molar mass of the structure shown.

The subject of one experiment is Staphylococcus aureus. The experiment is described as follows: Antibacterial activity against methicillin-resistant Staphylococcus aureus isolate 8 incubated overnight by agar dilution method. The format is functional. The procedure, abridged: (§1)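 MIC by agar dilution. Strains were grown overnight in LB broth and diluted, then about 10^4 CFU (2 μL spots) were spotted onto LB agar plates containing test compound at 0.5 to 8 μg mL−1 agar. Plates were incubated overnight at 37 °C and inspected for growth. Clinical MSSA and MRSA isolates came from local hospitals.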
For orientation: In agar dilution, organisms are placed on agar that contains the substance at set levels.
The MIC is the lowest concentration that inhibits growth of the organism. A low value points to a more susceptible organism. With `C[C@]12C[C@]34C[C@@H]1C[C@H](O2)[C@H]3[C@](C)(CCC(=O)Nc1c(O)ccc(C(=O)O)c1O)C(=O)C[C@@H]4SC(=O)c1ccc(F)cc1`, inhibition of growth (MIC) required 2 µg/mL (≈ 3.35 µM).
Same read-out and setting: as for `Cc1ccc(C(=O)S[C@H]2CC(=O)[C@@](C)(CCC(=O)Nc3c(O)ccc(C(=O)O)c3O)[C@@H]3[C@@H]4C[C@H]5C[C@]23C[C@]5(C)O4)cc1`, the figure is 1 µg/mL (≈ 1.68 µM).

The next experiment relates to Staphylococcus aureus. The experiment is described as follows: Antibacterial activity against methicillin-sensitive Staphylococcus aureus isolate 2 incubated overnight by agar dilution method. The format is functional. A digest of the protocol:
as §1
On to `C[C@]12C[C@]34C[C@@H]1C[C@H](O2)[C@H]3[C@](C)(CCC(=O)Nc1c(O)ccc(C(=O)O)c1O)C(=O)C[C@@H]4SC(=O)c1ccc(F)cc1`, for which 1 µg/mL (≈ 1.67 µM) was the least that counted as inhibitory (MIC).
On the same count and under the same terms, the figure for `Cc1ccc(C(=O)S[C@H]2CC(=O)[C@@](C)(CCC(=O)Nc3c(O)ccc(C(=O)O)c3O)[C@@H]3[C@@H]4C[C@H]5C[C@]23C[C@]5(C)O4)cc1` is 1 µg/mL (≈ 1.68 µM).

Another experiment concerns Staphylococcus aureus. Nature of the experiment: Antibacterial activity against methicillin-sensitive Staphylococcus aureus isolate 4 incubated overnight by agar dilution method. The format is functional. The procedure, abridged:
as §1
For the compound `C[C@]12C[C@]34C[C@@H]1C[C@H](O2)[C@H]3[C@](C)(CCC(=O)Nc1c(O)ccc(C(=O)O)c1O)C(=O)C[C@@H]4SC(=O)c1ccc(F)cc1`, it took 1 µg/mL (≈ 1.67 µM) to inhibit growth (MIC).
On the same count and under the same terms, the figure for `Cc1ccc(C(=O)S[C@H]2CC(=O)[C@@](C)(CCC(=O)Nc3c(O)ccc(C(=O)O)c3O)[C@@H]3[C@@H]4C[C@H]5C[C@]23C[C@]5(C)O4)cc1` is 1 µg/mL (≈ 1.68 µM).

The next experiment has as its system Staphylococcus aureus. The experiment is described as follows: Antibacterial activity against methicillin-resistant Staphylococcus aureus isolate 7 incubated overnight by agar dilution method. The format is functional. The procedure, abridged: as §1
In the case of `C[C@]12C[C@]34C[C@@H]1C[C@H](O2)[C@H]3[C@](C)(CCC(=O)Nc1c(O)ccc(C(=O)O)c1O)C(=O)C[C@@H]4SC(=O)c1ccc(F)cc1`, the MIC stood at 1 µg/mL (≈ 1.67 µM).
Still for that read-out and setting: the figure for `Cc1ccc(C(=O)S[C@H]2CC(=O)[C@@](C)(CCC(=O)Nc3c(O)ccc(C(=O)O)c3O)[C@@H]3[C@@H]4C[C@H]5C[C@]23C[C@]5(C)O4)cc1` is 2 µg/mL (≈ 3.37 µM).

A further experiment deals with Staphylococcus aureus. Nature of the experiment: Antibacterial activity against methicillin-sensitive Staphylococcus aureus isolate 3 incubated overnight by agar dilution method. The format is functional. The procedure, abridged: as §1
For `C[C@]12C[C@]34C[C@@H]1C[C@H](O2)[C@H]3[C@](C)(CCC(=O)Nc1c(O)ccc(C(=O)O)c1O)C(=O)C[C@@H]4SC(=O)c1ccc(F)cc1`, the MIC was 1 µg/mL (≈ 1.67 µM).
The same measure, in the same setting: the figure for `Cc1ccc(C(=O)S[C@H]2CC(=O)[C@@](C)(CCC(=O)Nc3c(O)ccc(C(=O)O)c3O)[C@@H]3[C@@H]4C[C@H]5C[C@]23C[C@]5(C)O4)cc1` is 1 µg/mL (≈ 1.68 µM).

In the next experiment the test system is Staphylococcus aureus. Nature of the experiment: Antibacterial activity against methicillin-resistant Staphylococcus aureus isolate 5 incubated overnight by agar dilution method. The format is functional. A digest of the protocol: as §1
`C[C@]12C[C@]34C[C@@H]1C[C@H](O2)[C@H]3[C@](C)(CCC(=O)Nc1c(O)ccc(C(=O)O)c1O)C(=O)C[C@@H]4SC(=O)c1ccc(F)cc1` had an MIC of 2 µg/mL (≈ 3.35 µM).
The same measure, in the same setting: the figure for `Cc1ccc(C(=O)S[C@H]2CC(=O)[C@@](C)(CCC(=O)Nc3c(O)ccc(C(=O)O)c3O)[C@@H]3[C@@H]4C[C@H]5C[C@]23C[C@]5(C)O4)cc1` is 2 µg/mL (≈ 3.37 µM).

The subject of the next experiment is Staphylococcus aureus. The experiment is described as follows: Antibacterial activity against methicillin-resistant Staphylococcus aureus isolate 11 incubated overnight by agar dilution method. The format is functional. The procedure, abridged: as §1
`C[C@]12C[C@]34C[C@@H]1C[C@H](O2)[C@H]3[C@](C)(CCC(=O)Nc1c(O)ccc(C(=O)O)c1O)C(=O)C[C@@H]4SC(=O)c1ccc(F)cc1` registered an MIC of 2 µg/mL (≈ 3.35 µM).
Same read-out and setting: the figure for `Cc1ccc(C(=O)S[C@H]2CC(=O)[C@@](C)(CCC(=O)Nc3c(O)ccc(C(=O)O)c3O)[C@@H]3[C@@H]4C[C@H]5C[C@]23C[C@]5(C)O4)cc1` is 2 µg/mL (≈ 3.37 µM).

The subject of another experiment is Staphylococcus aureus. Nature of the experiment: Antibacterial activity against methicillin-resistant Staphylococcus aureus isolate 10 incubated overnight by agar dilution method. The format is functional. The procedure, abridged:
as §1
Regarding `C[C@]12C[C@]34C[C@@H]1C[C@H](O2)[C@H]3[C@](C)(CCC(=O)Nc1c(O)ccc(C(=O)O)c1O)C(=O)C[C@@H]4SC(=O)c1ccc(F)cc1`, the lowest concentration to inhibit growth (MIC) was 1 µg/mL (≈ 1.67 µM).
Still for that read-out and setting: as for `Cc1ccc(C(=O)S[C@H]2CC(=O)[C@@](C)(CCC(=O)Nc3c(O)ccc(C(=O)O)c3O)[C@@H]3[C@@H]4C[C@H]5C[C@]23C[C@]5(C)O4)cc1`, the figure is 1 µg/mL (≈ 1.68 µM).

The test system of another experiment is Staphylococcus aureus. The experiment is described as follows: Antibacterial activity against methicillin-resistant Staphylococcus aureus isolate 6 incubated overnight by agar dilution method. The format is functional. The procedure, abridged:
as §1
For `C[C@]12C[C@]34C[C@@H]1C[C@H](O2)[C@H]3[C@](C)(CCC(=O)Nc1c(O)ccc(C(=O)O)c1O)C(=O)C[C@@H]4SC(=O)c1ccc(F)cc1`, the MIC was 1 µg/mL (≈ 1.67 µM).
On the same count and under the same terms, the figure for `Cc1ccc(C(=O)S[C@H]2CC(=O)[C@@](C)(CCC(=O)Nc3c(O)ccc(C(=O)O)c3O)[C@@H]3[C@@H]4C[C@H]5C[C@]23C[C@]5(C)O4)cc1` is 1 µg/mL (≈ 1.68 µM).

Another experiment relates to Staphylococcus aureus. The experiment is described as follows: Antibacterial activity against Staphylococcus aureus ATCC 29213 incubated overnight by agar dilution method. The format is functional. The procedure, abridged: as §1
In turn, `C[C@]12C[C@]34C[C@@H]1C[C@H](O2)[C@H]3[C@](C)(CCC(=O)Nc1c(O)ccc(C(=O)O)c1O)C(=O)C[C@@H]4SC(=O)c1ccc(F)cc1` gave an MIC of 1 µg/mL (≈ 1.67 µM).
On the same count and under the same terms, the figure for `Cc1ccc(C(=O)S[C@H]2CC(=O)[C@@](C)(CCC(=O)Nc3c(O)ccc(C(=O)O)c3O)[C@@H]3[C@@H]4C[C@H]5C[C@]23C[C@]5(C)O4)cc1` is 1 µg/mL (≈ 1.68 µM).

The next experiment relates to Staphylococcus aureus. Nature of the experiment: Antibacterial activity against methicillin-resistant Staphylococcus aureus isolate 9 incubated overnight by agar dilution method. The format is functional. A digest of the protocol: as §1
`C[C@]12C[C@]34C[C@@H]1C[C@H](O2)[C@H]3[C@](C)(CCC(=O)Nc1c(O)ccc(C(=O)O)c1O)C(=O)C[C@@H]4SC(=O)c1ccc(F)cc1` came in with an MIC of 1 µg/mL (≈ 1.67 µM).
Still for that read-out and setting: as for `Cc1ccc(C(=O)S[C@H]2CC(=O)[C@@](C)(CCC(=O)Nc3c(O)ccc(C(=O)O)c3O)[C@@H]3[C@@H]4C[C@H]5C[C@]23C[C@]5(C)O4)cc1`, the figure is 1 µg/mL (≈ 1.68 µM).

The subject of another experiment is Staphylococcus aureus. Nature of the experiment: Antibacterial activity against methicillin-sensitive Staphylococcus aureus isolate 1 incubated overnight by agar dilution method. The format is functional. A digest of the protocol:
as §1
Compound `C[C@]12C[C@]34C[C@@H]1C[C@H](O2)[C@H]3[C@](C)(CCC(=O)Nc1c(O)ccc(C(=O)O)c1O)C(=O)C[C@@H]4SC(=O)c1ccc(F)cc1` had an MIC of 1 µg/mL (≈ 1.67 µM).
`Cc1ccc(C(=O)S[C@H]2CC(=O)[C@@](C)(CCC(=O)Nc3c(O)ccc(C(=O)O)c3O)[C@@H]3[C@@H]4C[C@H]5C[C@]23C[C@]5(C)O4)cc1` came in with an MIC of 1 µg/mL (≈ 1.68 µM).
